Results: paper PMC10448036 (International Journal for Parasitology: Drugs and Drug …, 2023)
Where two headings read alike, the source gives them in different places. Marks after values point to notes of the source that are not given here.

What was measured:
[1] = test system: multiple resistant gastrointestinal nematodes (mainly H. contortus); test: Faecal egg count reduction test; assay type: in vivo, lambs; conditions: for Nematode egg counts (mean): arithmetic mean; for Efficacy (%) [CI] (FECRT): 95% CI, Coles et al. (1992) formula
[2] = test system: gastrointestinal nematodes; conditions: cattle, ref Leathwick and Miller (2013), cited from earlier work
[3] = Adverse events / tolerability; assay type: in vivo; conditions: lambs, sc and oral treatments
P-gp = conditions: ref Lespine et al., 2006; cited from earlier work
[4] = most species, ref Zulalian et al., 1994; cited from earlier work
[5] = test system: Nematodirus spp., Oesphagostomum spp. and Trichuris ovis; test: Adult nematode counts at necropsy; assay type: in vivo; conditions: 13 days post-treatment, sc and oral, lambs n = 2 per group
In short: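 Naturally parasitized lambs, ranked by epg and split into groups of 10, were dosed on day 0 by individual weight with two test compounds, alone or combined. The first was given at 5 mg/kg sc or 10 mg/kg oral, the second at 0.2 mg/kg sc or oral. An untreated control group was kept. At 13 and 28 days post-treatment, two random animals per group were killed by captive bolt and exsanguinated.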

susceptible H. contortus = conditions: single dose, sheep, absence of resistance, cited from earlier work
[6] = test system: Other genera (Trichostrongylus spp.; Teladorsagia spp. and Oesophagostomum spp.); test: L3 from pooled faecal cultures, by genus; assay type: in vivo, lambs
In short: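 Naturally parasitized lambs (groups of 10) were dosed by weight on day 0 with two test compounds, alone or combined: the first at 5 mg/kg sc or 10 mg/kg oral, the second at 0.2 mg/kg sc or oral; untreated controls were kept. Rectal faeces were counted for epg by modified McMaster. Pooled group faecal cultures at days −1, 13, 22 and 28 gave L3 typed to genus. Genus efficacy = 100×(1−T/C) on arithmetic-mean epg partitioned by each genus's L3 proportion.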

[7] = Plasma disposition kinetics; assay type: in vivo, lambs; conditions: for AUC0-LOQ / AUC0-∞: closantel in plasma, lambs
Haemoncus spp. = test: L3 from pooled faecal cultures, by genus; assay type: in vivo, lambs
[8] = test system: breast cancer resistance protein (BCRP); conditions: ref Pérez et al., 2009; cited from earlier work
H. contortus population = conditions: SUL experimental farm, ref Castells, personal communication; cited from earlier work
[9] = ref Hennessy and Ali, 1997; cited from earlier work
plasma proteins = conditions: ref Mohammed Ali and Bogan, 1987; Hennessy, 1993; cited from earlier work
[10] = Day 2 post-treatment, oral (CLO 10 mg/kg, MXD 0.2 mg/kg)
[11] = Day 2 post-treatment, subcutaneous (CLO 5 mg/kg, MXD 0.2 mg/kg)
[12] = Day 6 post-treatment, oral (CLO 10 mg/kg, MXD 0.2 mg/kg)
[13] = Day 6 post-treatment, subcutaneous (CLO 5 mg/kg, MXD 0.2 mg/kg)
[14] = Day 10 post-treatment, oral (CLO 10 mg/kg, MXD 0.2 mg/kg)
[15] = Day 13 post-treatment, oral (CLO 10 mg/kg, MXD 0.2 mg/kg)
[16] = Day 13 post-treatment, subcutaneous (CLO 5 mg/kg, MXD 0.2 mg/kg)
[17] = Day 22 post-treatment, oral (CLO 10 mg/kg, MXD 0.2 mg/kg)
[18] = Day 22 post-treatment, subcutaneous (CLO 5 mg/kg, MXD 0.2 mg/kg)
[19] = Day 28 post-treatment, oral (CLO 10 mg/kg, MXD 0.2 mg/kg)
[20] = Day 28 post-treatment, subcutaneous (CLO 5 mg/kg, MXD 0.2 mg/kg)
[21] = 22 days post-treatment, subcutaneous
[22] = 28 days post-treatment, subcutaneous
[23] = CLO co-administered with MXD by the sc route vs CLO alone, P < 0.05
[24] = CLO 10 mg/kg oral alone (CLOoral)

Row | SMILES | Nematode egg counts (mean) [1, 10] | Nematode egg counts (mean) [1, 11] | Nematode egg counts (mean) [1, 12] | Nematode egg counts (mean) [1, 13] | Nematode egg counts (mean) [1, 14] | Efficacy (%) [CI] (FECRT) [1, 15] | Nematode egg counts (mean) [1, 15] | Efficacy (%) [CI] (FECRT) [1, 16] | Nematode egg counts (mean) [1, 16] | Efficacy (%) [CI] (FECRT) [1, 17] | Nematode egg counts (mean) [1, 17] | Efficacy (%) [CI] (FECRT) [1, 18] | Nematode egg counts (mean) [1, 18] | Efficacy (%) [CI] (FECRT) [1, 19] | Nematode egg counts (mean) [1, 19] | Efficacy (%) [CI] (FECRT) [1, 20] | Nematode egg counts (mean) [1, 20] | Adverse events [3] | Fate of Nematodirus spp., Oesphagostomum spp. and Trichuris ovis [5] | Efficacy (%) ([6]; 22 days post-treatment, oral) | also measured
1 | CO/N=C1\C[C@]2(C[C@@H]3C[C@@H](C/C=C(\C)C[C@@H](C)/C=C/C=C4\CO[C@@H]5[C@H](O)C(C)=C[C@@H](C(=O)O3)[C@]45O)O2)O[C@H](/C(C)=C/C(C)C)[C@H]1C [MXD, moxidectin] | 240 ^ab epg | 150 ^ab epg | 340 ^ab epg | 250^a epg | 530 ^bc epg | 80 [62–89] % | 1140 ^b epg | 92 [85–96] % | 430 ^b epg | 82 [53–93] % | 888 ^b epg | 80 [61–90] % | 975 ^b epg | 61 [6–84] % | 1525 epg | 74 [38–89] % | 1013 epg | No adverse events were observed | efficiently eliminated | 0% | Efficacy ([2]; oral treatment): 91.1%; Efficacy ([2]; sc injection): 55.5%; Interaction with mammalian P-gp (P-gp): much weaker compared with ivermectin; Dose excreted unchanged in the faeces [4]: 90%; Protection against reinfection up to (susceptible H. contortus; ref Kerboeuf et al., 1995): ≤ 35 days; Efficacy (%) ([6]; 13 days post-treatment, oral): 0%; Efficacy (%) [6, 21]: 0%; Efficacy (%) ([6]; 28 days post-treatment, oral): 0%; AUC0-LOQ after the oral treatment as share of that after the sc treatment ([7]; MXD 0.2 mg/kg oral vs sc): 33%; Quantified in plasma up to ([7]; post oral treatment): ≤ 25 days; Quantified in plasma up to ([7]; post sc treatment): up to 28 days; Efficacy (%) (Haemoncus spp.; 13 days post-treatment, oral): 100%; Efficacy (%) (Haemoncus spp.; 22 days post-treatment, oral): 100%; Efficacy (%) (Haemoncus spp.; [21]): 100%; Efficacy (%) (Haemoncus spp.; 28 days post-treatment, oral): 100%; Interaction with BCRP [8]: identified as a BCRP substrate; Efficacies of single dose (H. contortus population): above 85%
2 | Cc1cc(C(C#N)c2ccc(Cl)cc2)c(Cl)cc1NC(=O)c1cc(I)cc(I)c1O (centres unmarked) [CLO, closantel] | 630 ^b epg | 790 ^b epg | 550 ^b epg | 530 ^b epg | 770^c epg | 84 [71–91] % | 890 ^b epg | 85 [72–92] % | 830 ^b epg | 83 [73–89] % | 850 ^b epg | 82 [67–91] % | 863 ^b epg | 66 [36–82] % | 1350 epg | 84 [57–94] % | 650 epg | No adverse events were observed | survive | 96% | Efficacy (FECRT) ([1]; 13 days post-treatment, drug alone, over the sc and oral treatments): 84 to 85%; Biodegradation by the ruminal fluid [9]: not exposed to any significant biodegradation; Protection against reinfection up to (susceptible H. contortus; ref Hall et al., 1981): up to 28 days; Efficacy (%) [6, 21]: 100%; Efficacy (%) [6, 22]: 99%; Binding to plasma proteins (plasma proteins): > 99%; Longer MRT after co-administration [7, 23]: 42%; Longer T½el after co-administration [7, 23]: 39%; Plasma drug exposure (AUC0-LOQ) lower after oral than after sc treatment ([7]; CLO oral 10 mg/kg vs sc 5 mg/kg, P < 0.05): 34%; AUC0-LOQ ([7]; CLO 5 mg/kg sc alone (CLOSC)): 1570 ± 419^ab μg.d/mL; AUC0-∞ ([7]; CLO 5 mg/kg sc alone (CLOSC)): 2231 ± 662^ab μg.d/mL; AUC0-LOQ [7, 24]: 1042 ± 170^c μg.d/mL; AUC0-∞ [7, 24]: 1438 ± 367^b μg.d/mL; Quantified in plasma up to ([7]; post oral treatment): up to 28 days; Quantified in plasma up to ([7]; post sc treatment): up to 28 days; Efficacy (%) (Haemoncus spp.; 22 days post-treatment, oral): 4%; Efficacy (%) (Haemoncus spp.; [21]): 0%; Efficacy (%) (Haemoncus spp.; 28 days post-treatment, oral): 9%; Efficacy (%) (Haemoncus spp.; [22]): 1%; Efficacies of single dose (H. contortus population): above 85%
